pKi: −log10 of the molar value. In brackets after ≈: the same amount, converted by molar mass.
Tests used:
[1] = Binding affinity to Escherichia coli ThrRS by coupled spectrophotometry
Method in brief: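 Coupled spectrophotometric assay following pyrophosphate released during ATP-dependent adenylation, read out through MESG with inorganic pyrophosphatase and purine nucleoside phosphorylase. Buffer was 60 mM Tris pH 7.6, 10 mM MgCl₂, 20 mM KCl, 0.5 mM DTT, 2% DMSO, with 4 mM ATP, 200 mM L-serine as surrogate substrate and 5 nM enzyme.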

Threonine--tRNA ligase = target: T1, Threonine--tRNA ligase (Yersinia pestis, UniProt Q8ZDW5); assay: Binding affinity to Yersinia pestis ThrRS by coupled spectrophotometry
T1 sequence (Q8ZDW5 whole entry): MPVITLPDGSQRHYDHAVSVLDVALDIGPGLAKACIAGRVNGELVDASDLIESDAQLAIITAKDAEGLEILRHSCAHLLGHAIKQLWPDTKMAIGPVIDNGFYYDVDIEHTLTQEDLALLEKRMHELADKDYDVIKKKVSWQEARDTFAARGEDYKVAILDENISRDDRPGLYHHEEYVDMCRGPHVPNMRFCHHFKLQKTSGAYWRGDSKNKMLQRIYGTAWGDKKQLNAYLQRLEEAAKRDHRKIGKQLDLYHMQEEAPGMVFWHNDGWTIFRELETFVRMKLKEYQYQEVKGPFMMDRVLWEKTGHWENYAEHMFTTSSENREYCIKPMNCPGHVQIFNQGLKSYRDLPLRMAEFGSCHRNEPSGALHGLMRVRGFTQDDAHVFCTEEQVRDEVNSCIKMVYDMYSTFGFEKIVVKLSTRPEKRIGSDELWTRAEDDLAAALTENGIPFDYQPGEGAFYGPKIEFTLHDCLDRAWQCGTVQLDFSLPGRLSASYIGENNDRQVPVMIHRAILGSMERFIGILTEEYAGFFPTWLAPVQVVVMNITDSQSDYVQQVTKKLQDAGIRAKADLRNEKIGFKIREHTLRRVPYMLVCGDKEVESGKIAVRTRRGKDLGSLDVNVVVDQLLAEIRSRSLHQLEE
Method in brief: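 Coupled spectrophotometric (MESG) readout of pyrophosphate release during adenylation; L-serine 200 mM as surrogate substrate, 4 mM ATP, 5 nM enzyme, Tris pH 7.6, MgCl₂, KCl, DTT, 2% DMSO. Inhibitor 16-point 2-fold series, 50 μM–1.5 nM, normalised to no-inhibitor and no-enzyme controls. IC50 from 4-parameter fit; Ki by bisubstrate Cheng–Prusoff.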

Escherichia coli [2] = assay: Antimicrobial activity against Escherichia coli BW25113 expressing TolC Leu13-Ala480 deletion mutant measured after overnight incubation by alamarBlue assay; format: functional
[3] = system: Burkholderia thailandensis; assay: Antimicrobial activity against isogenic amrAB-oprA/bpeAB-oprB double knockout Burkholderia thailandensis E264 measured after overnight incubation by alamarBlue assay; format: functional
Escherichia coli [4] = assay: Antimicrobial activity against wild type Escherichia coli ATCC 25922 measured after overnight incubation by alamarBlue assay; format: functional
Method in brief: (§1)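 Broth microdilution per CLSI; DMSO stocks at 6.4 mg/mL, serially diluted and added 1:50 to inoculated medium for final 0.063–128 μg/mL. Inoculum about 5 × 10⁵ CFU/mL, checked by plating. Overnight at 37 °C; H. influenzae grown in Haemophilus test medium broth with 5% CO₂. alamarBlue added for 1 h; MIC read as the lowest concentration with no visible color change.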

[5] = Binding affinity to Burkholderia thailandensis ThrRS by coupled spectrophotometry
Haemophilus influenzae = assay: Antimicrobial activity against wild type Haemophilus influenzae ATCC 31517 measured after overnight incubation by alamarBlue assay; format: functional; method in brief: as §1
[6] = system: Burkholderia thailandensis; assay: Antimicrobial activity against wild type Burkholderia thailandensis E264 measured after overnight incubation by alamarBlue assay; format: functional
Escherichia coli [7] = assay: Antimicrobial activity against Escherichia coli BAS849 expressing Imp Thr332-Tyr354 deletion mutant measured after overnight incubation by alamarBlue assay; format: functional
[8] = target: T2, Threonine--tRNA ligase 1, cytoplasmic (Homo sapiens, UniProt P26639); assay: Binding affinity to human cytoplasmic ThrRS by coupled spectrophotometry
T2 sequence (P26639 whole entry): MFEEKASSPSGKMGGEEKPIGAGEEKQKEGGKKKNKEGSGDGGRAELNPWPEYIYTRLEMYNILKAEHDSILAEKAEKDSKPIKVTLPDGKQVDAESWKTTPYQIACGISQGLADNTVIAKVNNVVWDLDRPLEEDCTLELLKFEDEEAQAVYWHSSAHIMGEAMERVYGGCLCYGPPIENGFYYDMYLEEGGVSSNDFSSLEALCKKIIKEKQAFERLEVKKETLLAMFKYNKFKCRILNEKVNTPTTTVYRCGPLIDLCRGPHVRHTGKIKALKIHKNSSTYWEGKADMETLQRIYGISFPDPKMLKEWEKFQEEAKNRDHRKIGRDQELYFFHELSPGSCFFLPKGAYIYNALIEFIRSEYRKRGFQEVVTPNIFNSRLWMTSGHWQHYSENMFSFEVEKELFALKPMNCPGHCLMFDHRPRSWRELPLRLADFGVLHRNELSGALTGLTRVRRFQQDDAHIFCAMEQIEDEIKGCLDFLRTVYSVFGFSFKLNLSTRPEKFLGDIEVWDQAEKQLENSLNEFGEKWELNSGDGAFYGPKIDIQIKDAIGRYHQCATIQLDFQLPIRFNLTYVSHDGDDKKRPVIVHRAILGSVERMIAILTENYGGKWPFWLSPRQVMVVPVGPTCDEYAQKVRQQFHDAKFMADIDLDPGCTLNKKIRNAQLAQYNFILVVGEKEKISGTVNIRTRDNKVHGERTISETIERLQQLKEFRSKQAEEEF

## C[C@@H](N)[C@H](N)C(=O)NS(=O)(=O)/C=C/c1cccc(-c2cc(N)ncn2)c1
[1]
  pKi: < 4.30
Threonine--tRNA ligase
  pKi: < 4.30

## C[C@@H](O)[C@H](N)C(=O)NS(=O)(=O)OC[C@@H]1O[C@H](n2cnc3c(N)ncnc32)[C@@H](O)[C@H]1O
Escherichia coli [2]
  MIC: > 128 µg/mL
[3]
  MIC: 64 µg/mL (≈ 143 µM)
Escherichia coli [4]
  MIC: > 128 µg/mL
[5]
  pKi: 8.55
[1]
  pKi: 7.88
Threonine--tRNA ligase
  pKi: 8.01
Haemophilus influenzae
  MIC: > 128 µg/mL
[6]
  MIC: > 128 µg/mL
Escherichia coli [7]
  MIC: > 128 µg/mL

## C[C@@H](O)[C@H](N)C(=O)NS(=O)(=O)c1cccc(-c2ccc3c(N)ncnc3c2)c1
Escherichia coli [2]
  MIC: 64 µg/mL (≈ 159 µM)
[3]
  MIC: 8 µg/mL (≈ 19.9 µM)
Escherichia coli [4]
  MIC: > 128 µg/mL
[5]
  pKi: 9.05
[1]
  pKi: 8.54
Threonine--tRNA ligase
  pKi: 8.66
Haemophilus influenzae
  MIC: 16 µg/mL (≈ 39.9 µM)
[6]
  MIC: > 128 µg/mL
Escherichia coli [7]
  MIC: > 128 µg/mL

## C[C@@H](O)[C@H](N)C(=O)NS(=O)(=O)c1cccc(-c2ccc3c(N)nc(N)nc3c2)c1
Escherichia coli [2]
  MIC: 64 µg/mL (≈ 154 µM)
[3]
  MIC: 4 µg/mL (≈ 9.6 µM)
Escherichia coli [4]
  MIC: > 128 µg/mL
[5]
  pKi: 8.54
[1]
  pKi: 7.97
Threonine--tRNA ligase
  pKi: 8.09
Haemophilus influenzae
  MIC: 32 µg/mL (≈ 76.8 µM)
[6]
  MIC: > 128 µg/mL
Escherichia coli [7]
  MIC: > 128 µg/mL

## C[C@@H](O)[C@H](N)C(=O)NS(=O)(=O)c1cccc(-c2ccc3c(N)nc(Cl)nc3c2)c1
Escherichia coli [2]
  MIC: 16 µg/mL (≈ 36.7 µM)
[3]
  MIC: 32 µg/mL (≈ 73.4 µM)
Escherichia coli [4]
  MIC: > 128 µg/mL
[5]
  pKi: 9.52
[1]
  pKi: 9.10
Threonine--tRNA ligase
  pKi: 9.15
Haemophilus influenzae
  MIC: 8 µg/mL (≈ 18.4 µM)
[6]
  MIC: > 128 µg/mL
Escherichia coli [7]
  MIC: 128 µg/mL (≈ 294 µM)

## Cc1nc(N)c2ccc(-c3cccc(S(=O)(=O)NC(=O)[C@@H](N)[C@@H](C)O)c3)cc2n1
[5]
  pKi: 7.91
[1]
  pKi: 7.76
Threonine--tRNA ligase
  pKi: 8.03

## C[C@@H](O)[C@H](N)C(=O)NS(=O)(=O)c1cccc(-c2ccc3c(N)nc(Cl)cc3c2)c1
[5]
  pKi: 7.64
[1]
  pKi: 7.70
Threonine--tRNA ligase
  pKi: 7.60

## C[C@@H](O)[C@H](N)C(=O)NS(=O)(=O)c1cccc(-c2ccc3c(N)nccc3c2)c1
[5]
  pKi: 7.05
[1]
  pKi: 7.05
Threonine--tRNA ligase
  pKi: 6.94

## C[C@@H](O)[C@H](N)C(=O)NS(=O)(=O)c1ccc2ccc(-c3cc(N)ncn3)cc2c1
Escherichia coli [2]
  MIC: 64 µg/mL (≈ 159 µM)
[3]
  MIC: 4 µg/mL (≈ 9.96 µM)
Escherichia coli [4]
  MIC: > 128 µg/mL
[5]
  pKi: 9.15
[1]
  pKi: 8.57
Threonine--tRNA ligase
  pKi: 8.70
Haemophilus influenzae
  MIC: 4 µg/mL (≈ 9.96 µM)
[6]
  MIC: > 128 µg/mL
Escherichia coli [7]
  MIC: > 128 µg/mL

## C[C@@H](O)[C@H](N)C(=O)NS(=O)(=O)/C=C/c1cccc(-c2cc(N)ncn2)c1
Escherichia coli [2]
  MIC: 64 µg/mL (≈ 170 µM)
[3]
  MIC: 32 µg/mL (≈ 84.8 µM)
Escherichia coli [4]
  MIC: > 128 µg/mL
[5]
  pKi: 8.96
[1]
  pKi: 8.57
Threonine--tRNA ligase
  pKi: 8.74
Haemophilus influenzae
  MIC: 8 µg/mL (≈ 21.2 µM)
[6]
  MIC: > 128 µg/mL
Escherichia coli [7]
  MIC: > 128 µg/mL

## C[C@@H](O)[C@H](N)C(=O)NS(=O)(=O)c1ccc2ccc(-c3ncnc4[nH]ccc34)cc2c1
Escherichia coli [2]
  MIC: 16 µg/mL (≈ 37.6 µM)
[3]
  MIC: 32 µg/mL (≈ 75.2 µM)
Escherichia coli [4]
  MIC: > 128 µg/mL
[5]
  pKi: 9.22
[1]
  pKi: 8.62
Threonine--tRNA ligase
  pKi: 8.74
Haemophilus influenzae
  MIC: 16 µg/mL (≈ 37.6 µM)
[6]
  MIC: > 128 µg/mL
Escherichia coli [7]
  MIC: > 128 µg/mL

## C[C@@H](O)[C@H](N)C(=O)NS(=O)(=O)N1CCc2ccc(-c3ncnc4[nH]ccc34)cc2C1
[5]
  pKi: 8.40
[1]
  pKi: 8.02
Threonine--tRNA ligase
  pKi: 8.24

## C[C@@H](O)[C@H](N)C(=O)NS(=O)(=O)c1cccc(-c2ccc3c(c2)CNC3=O)c1
[5]
  pKi: 8.13
[1]
  pKi: 8.11
Threonine--tRNA ligase
  pKi: 8.41

## C[C@@H](O)[C@H](N)C(=O)NS(=O)(=O)c1cccc(-c2ccc3[nH]nc(Cl)c3c2)c1
[5]
  pKi: 7.11
[1]
  pKi: 7.28
Threonine--tRNA ligase
  pKi: 7.41

## C[C@@H](O)[C@H](N)C(=O)NS(=O)(=O)c1ccc(Oc2ccccc2)cc1
[5]
  pKi: 3.71
[1]
  pKi: 4.44
Threonine--tRNA ligase
  pKi: 4.48

## Cc1n[nH]c2ccc(-c3cccc(S(=O)(=O)NC(=O)[C@@H](N)[C@@H](C)O)c3)cc12
[5]
  pKi: 6.84
[1]
  pKi: 6.90
Threonine--tRNA ligase
  pKi: 7.08

## C[C@@H](O)[C@H](N)C(=O)NS(=O)(=O)c1cccc(-c2ccc3[nH]ncc3c2)c1
[8]
  pKi: < 4.30
[5]
  pKi: 6.79
[1]
  pKi: 6.74
Threonine--tRNA ligase
  pKi: 6.88

## C[C@@H](O)[C@H](N)C(=O)NCc1cccc(-c2ccc3c(N)nc(Cl)nc3c2)c1
[5]
  pKi: 6.85
[1]
  pKi: 6.48
Threonine--tRNA ligase
  pKi: 6.36

## C[C@@H](O)[C@H](N)C(=O)NNc1cccc(-c2ccc3c(N)nc(Cl)nc3c2)c1
[5]
  pKi: 7.47
[1]
  pKi: 6.87
Threonine--tRNA ligase
  pKi: 7.15

## C[C@@H](O)[C@H](N)CNS(=O)(=O)c1cccc(-c2ccc3c(N)nc(Cl)nc3c2)c1
[8]
  pKi: < 4.30
[1]
  pKi: < 4.30
Threonine--tRNA ligase
  pKi: < 4.30

## C[C@@H](O)[C@H](N)C(=O)N(C)S(=O)(=O)c1cccc(-c2ccc3c(c2)CNC3=O)c1
[8]
  pKi: < 4.30
[1]
  pKi: < 4.30
Threonine--tRNA ligase
  pKi: < 4.30

## CC[C@@H](O)[C@H](N)C(=O)NS(=O)(=O)/C=C/c1cccc(-c2cc(N)ncn2)c1
[5]
  pKi: 7.85
[1]
  pKi: 8.37
Threonine--tRNA ligase
  pKi: 8.57

## CC(C)[C@@H](O)[C@H](N)C(=O)NS(=O)(=O)/C=C/c1cccc(-c2cc(N)ncn2)c1
[5]
  pKi: 6.23
[1]
  pKi: 7.49
Threonine--tRNA ligase
  pKi: 7.65

## C[C@@H](O)[C@H](O)C(=O)NS(=O)(=O)/C=C/c1cccc(-c2cc(N)ncn2)c1
[8]
  pKi: < 4.30
[1]
  pKi: < 4.30
Threonine--tRNA ligase
  pKi: < 4.30

— ChEMBL document CHEMBL2311457, “Identification of bacteria-selective threonyl-tRNA synthetase substrate inhibitors by structure-based design” (J Med Chem, 2013)
